According to ChEMBL document CHEMBL1130127, “Synthesis, photophysical properties, in vivo photosensitizing efficacy, and human serum albumin binding properties of some novel bacteriochlorins” (J Med Chem, 1997):
Activity calls are given as the source filed them. The rule behind the calls is not given here.

Tests used:
Mus musculus [1] = test: The compound was tested in vivo for photosensitizing efficacy in DBA/2 Mice transplanted with SMT/F tumors and the activity is expressed as % response at (1-5 days) 24 hours post injection at 5 mg/kg concentration; No response; format: functional, organism-based; parameters: dose 5 mg/kg
Summary of the method: (§1)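 Female DBA/2 HA-DD mice, 5-7 weeks old. A 1 mm SMT-F tumor piece from a donor was trocar-implanted subcutaneously in the axilla. At about 5 mm tumor diameter, sensitizer in 1% Tween 80/water was given iv; dose was based on extinction coefficient. At 3 or 24 h after injection, restrained mice had the tumor lit with 135 J/cm2 laser light at the in vivo long-wavelength maximum. Tumor response was followed to day 30; six mice/group.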

Mus musculus [2] = test: The compound was tested in vivo for photosensitizing efficacy in DBA/2 Mice transplanted with SMT/F tumors and the activity is expressed as % response at (21-25 days) 3 hours post injection at 2.5 mg/kg concentration; No response; format: functional, organism-based; parameters: dose 2.5 mg/kg; summary of the method: as §1
Mus musculus [3] = test: The compound was tested in vivo for photosensitizing efficacy in DBA/2 Mice transplanted with SMT/F tumors and the activity is expressed as % response at (1-5 days) 3 hours post injection at 2.5 mg/kg concentration; No response; format: functional, organism-based; parameters: dose 2.5 mg/kg; summary of the method: as §1
Mus musculus [4] = test: The compound was tested in vivo for photosensitizing efficacy in DBA/2 Mice transplanted with SMT/F tumors and the activity is expressed as % response at (1-5 days) 3 hours post injection at 5.0 mg/kg concentration; format: functional; summary of the method: as §1
Mus musculus [5] = test: The compound was tested in vivo for photosensitizing efficacy in DBA/2 Mice transplanted with SMT/F tumors and the activity is expressed as % response at (11-15 days) 24 hours post injection at 5 mg/kg concentration; No response; format: functional, organism-based; parameters: dose 5 mg/kg; summary of the method: as §1
Mus musculus [6] = test: The compound was tested in vivo for photosensitizing efficacy in DBA/2 Mice transplanted with SMT/F tumors and the activity is expressed as % response at (11-15 days) 3 hours post injection at 2.5 mg/kg concentration; No response; format: functional, organism-based; parameters: dose 2.5 mg/kg; summary of the method: as §1
Mus musculus [7] = test: The compound was tested in vivo for photosensitizing efficacy in DBA/2 Mice transplanted with SMT/F tumors and the activity is expressed as % response at (11-15 days) 3 hours post injection at 5 mg/kg concentration; format: functional; summary of the method: as §1
Mus musculus [8] = test: The compound was tested in vivo for photosensitizing efficacy in DBA/2 Mice transplanted with SMT/F tumors and the activity is expressed as % response at (16-20 days) 24 hours post injection at 5 mg/kg concentration; No response; format: functional, organism-based; parameters: dose 5 mg/kg; summary of the method: as §1
Mus musculus [9] = test: The compound was tested in vivo for photosensitizing efficacy in DBA/2 Mice transplanted with SMT/F tumors and the activity is expressed as % response at (16-20 days) 3 hours post injection at 2.5 mg/kg concentration; No response; format: functional, organism-based; parameters: dose 2.5 mg/kg; summary of the method: as §1
Mus musculus [10] = test: The compound was tested in vivo for photosensitizing efficacy in DBA/2 Mice transplanted with SMT/F tumors and the activity is expressed as % response at (21-25 days) 3 hours post injection at 5 mg/kg concentration; format: functional
Mus musculus [11] = test: The compound was tested in vivo for photosensitizing efficacy in DBA/2 Mice transplanted with SMT/F tumors and the activity is expressed as % response at (26-30 days) 24 hours post injection at 5 mg/kg concentration; No response; format: functional, organism-based; parameters: dose 5 mg/kg
Mus musculus [12] = test: The compound was tested in vivo for photosensitizing efficacy in DBA/2 Mice transplanted with SMT/F tumors and the activity is expressed as % response at (26-30 days) 3 hours post injection at 2.5 mg/kg concentration; No response; format: functional, organism-based; parameters: dose 2.5 mg/kg
Mus musculus [13] = test: The compound was tested in vivo for photosensitizing efficacy in DBA/2 Mice transplanted with SMT/F tumors and the activity is expressed as % response at (26-30 days) 3 hours post injection at 5 mg/kg concentration; format: functional
Mus musculus [14] = test: The compound was tested in vivo for photosensitizing efficacy in DBA/2 Mice transplanted with SMT/F tumors and the activity is expressed as % response at (6-10 days) 24 hours post injection at 5 mg/kg concentration; No response; format: functional, organism-based; parameters: dose 5 mg/kg
Mus musculus [15] = test: The compound was tested in vivo for photosensitizing efficacy in DBA/2 Mice transplanted with SMT/F tumors and the activity is expressed as % response at (6-10 days) 3 hours post injection at 2.5 mg/kg concentration; No response; format: functional, organism-based; parameters: dose 2.5 mg/kg
Mus musculus [16] = test: The compound was tested in vivo for photosensitizing efficacy in DBA/2 Mice transplanted with SMT/F tumors and the activity is expressed as % response at (6-10 days) 3 hours post injection at 5 mg/kg concentration; format: functional
Mus musculus [17] = test: The compound was tested in vivo for photosensitizing efficacy in DBA/2 Mice transplanted with SMT/F tumors and the activity is expressed as % response at (16-20 days) 3 hours post injection at 5 mg/kg concentration; format: functional; summary of the method: as §1
Mus musculus [18] = test: The compound was tested in vivo for photosensitizing efficacy in DBA/2 Mice transplanted with SMT/F tumors and the activity is expressed as % response at (21-25 days) 24 hours post injection at 5 mg/kg concentration; No response; format: functional, organism-based; parameters: dose 5 mg/kg; summary of the method: as §1
Albumin = Albumin (Homo sapiens, UniProt P02768); test: Binding affinity against Human serum albumin(Site I).
Summary of the method: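 Fluorometric titration: HSA and sensitizer fixed at 1 × 10^-6 mol/L. Site probe varied 4 × 10^-7 to 2 × 10^-6 mol/L: DNSA for site I, read at 472 nm; DP for site II, read at 476 nm; excitation 340 nm. Incubated 4 °C, pH 7.0, 4 h, dark. Bound probe taken from standard curves of free probe (water) and HSA-bound probe (2.5 × 10^-5 mol/L HSA).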

Mus musculus [19] = test: The compound was tested in vivo for photosensitizing efficacy in DBA/2 Mice transplanted with SMT/F tumors and the activity is expressed as % response at ( 21-25 days) 24 hours post injection at 5.0 mg/kg concentration; format: functional, organism-based; parameters: dose 5 mg/kg; summary of the method: as §1
Mus musculus [20] = test: The compound was tested in vivo for photosensitizing efficacy in DBA/2 Mice transplanted with SMT/F tumors and the activity is expressed as % response at ( 26-30 days) 24 hours post injection at 5.0 mg/kg concentration; format: functional, organism-based; parameters: dose 5 mg/kg; summary of the method: as §1
Mus musculus [21] = test: The compound was tested in vivo for photosensitizing efficacy in DBA/2 Mice transplanted with SMT/F tumors and the activity is expressed as % response at ( 6-10 days) 24 hours post injection at 5.0 mg/kg concentration; format: functional, organism-based; parameters: dose 5 mg/kg; summary of the method: as §1
Mus musculus [22] = test: The compound was tested in vivo for photosensitizing efficacy in DBA/2 Mice transplanted with SMT/F tumors and the activity is expressed as % response at (1-5 days) 24 hours post injection at 5.0 mg/kg concentration; format: functional, organism-based; parameters: dose 5 mg/kg; summary of the method: as §1
Mus musculus [23] = test: The compound was tested in vivo for photosensitizing efficacy in DBA/2 Mice transplanted with SMT/F tumors and the activity is expressed as % response at (11-15 days) 24 hours post injection at 5.0 mg/kg concentration; format: functional, organism-based; parameters: dose 5 mg/kg; summary of the method: as §1
Mus musculus [24] = test: The compound was tested in vivo for photosensitizing efficacy in DBA/2 Mice transplanted with SMT/F tumors and the activity is expressed as % response at (16-20 days) 24 hours post injection at 5.0 mg/kg concentration; format: functional, organism-based; parameters: dose 5 mg/kg; summary of the method: as §1

Sequence of Albumin (P02768 whole entry): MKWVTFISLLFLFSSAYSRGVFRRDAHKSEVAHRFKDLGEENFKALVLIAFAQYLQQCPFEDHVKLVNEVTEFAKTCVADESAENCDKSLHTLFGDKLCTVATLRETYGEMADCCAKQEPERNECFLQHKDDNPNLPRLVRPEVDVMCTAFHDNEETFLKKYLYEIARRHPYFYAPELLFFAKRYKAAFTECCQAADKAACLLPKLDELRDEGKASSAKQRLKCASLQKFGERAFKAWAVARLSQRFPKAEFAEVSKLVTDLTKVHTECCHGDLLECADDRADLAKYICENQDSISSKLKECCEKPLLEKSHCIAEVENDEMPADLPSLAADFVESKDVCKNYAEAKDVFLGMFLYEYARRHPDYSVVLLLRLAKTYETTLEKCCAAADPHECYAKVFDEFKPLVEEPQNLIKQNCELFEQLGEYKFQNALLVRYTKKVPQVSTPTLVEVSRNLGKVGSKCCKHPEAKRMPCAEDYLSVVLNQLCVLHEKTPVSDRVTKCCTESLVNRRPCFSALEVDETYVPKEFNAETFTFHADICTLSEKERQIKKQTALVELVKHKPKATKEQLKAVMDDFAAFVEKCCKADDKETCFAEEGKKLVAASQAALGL

## CCc1c(C)c2[nH]c1cc1[nH]c(cc3nc4c(c5nc(c2C=O)[C@@H](C)[C@@H]5CCC(=O)NC(CC(=O)OC(C)(C)C)C(=O)OC(C)(C)C)CCC4=C3C)C(O)(CC)C1(C)O (stereo not given in full)
Mus musculus [1]
  Response: inactive
Mus musculus [2]
  Response: inactive
Mus musculus [3]
  Response: inactive
Mus musculus [4]
  Response: 100%
Mus musculus [5]
  Response: inactive
Mus musculus [6]
  Response: inactive
Mus musculus [7]
  Response: 100%
Mus musculus [8]
  Response: inactive
Mus musculus [9]
  Response: inactive
Mus musculus [10]
  Response: 50%
Mus musculus [11]
  Response: inactive
Mus musculus [12]
  Response: inactive
Mus musculus [13]
  Response: 50%
Mus musculus [14]
  Response: inactive
Mus musculus [15]
  Response: inactive
Mus musculus [16]
  Response: 100%
Mus musculus [17]
  Response: 80%
Mus musculus [18]
  Response: inactive
Albumin
  Binding constant: 500000 l M-1

## PORFIMER SODIUM
Mus musculus [19]
  Response: 50%
Mus musculus [20]
  Response: 50%
Mus musculus [21]
  Response: 100%
Mus musculus [22]
  Response: 100%
Mus musculus [23]
  Response: 80%
Mus musculus [24]
  Response: 60%
